This note sets out measurements from ChEMBL document CHEMBL1132488, “On the bioactive conformation of NAN-190 (1) and MP3022 (2), 5-HT(1A) receptor antagonists” (J Med Chem, 1999).

Test [1] relates to Rattus norvegicus. The test is described as follows: Effect on 8-OH-DPAT-Induced LLR(lower lip retraction) in rats at a dose of 4 mg/kg. Format: functional. Summed up: (§1)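 Male Wistar rats, groups of 6. Compound given ip in 1% Tween 80 45 min before 8-OH-DPAT 1 mg/kg sc. Lower incisor visibility scored 0/0.5/1 at 15, 30 and 45 min after agonist, summed (max 3). Mean ± SEM; Newman–Keuls test; ED50 with range.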

For test [2], the species on record is Rattus norvegicus. The test is described as follows: Induction of behavioral syndrome(FT: forepaw treading) by the compound in reserpine pretreated rats at a dose of 2. Format: functional.
The subject of test [3] is Rattus norvegicus. Kind of test: Induction of LLR(lower lip retraction) by the compound in rats at a dose of 8 mg/kg. Format: functional. In outline: (§2)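 Male Wistar rats, groups of 6, given compound alone ip as 1% Tween 80 suspension. Lower incisor visibility scored 0/0.5/1 at 15, 30 and 45 min after dosing, summed (max 3 per rat). Mean ± SEM versus vehicle, Newman–Keuls test; ED50 with range.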

Test [4] is filed under the species Rattus norvegicus. Kind of test: Induction of behavioral syndrome(FBP: flat body posture) by the compound in reserpine pretreated rats at a dose of 8. Format: functional. In outline: (§3)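 Male Wistar rats (260–300 g) were given reserpine 1 mg/kg sc in saline 18 h before testing. Test compound was then given alone ip as a 1% Tween 80 suspension (2 mL/kg). FBP and FT were each scored 0–3 and summed (maximum 15). n=6 per group; mean ± SEM; Newman–Keuls test.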

For test [5], the species on record is Rattus norvegicus. The test is described as follows: Induction of behavioral syndrome(FT: forepaw treading) by the compound in reserpine pretreated rats at a dose of 4. Format: functional. Summed up:
as §3

Test [6] is filed under the species Rattus norvegicus. The test is described as follows: Induction of behavioral syndrome(FBP: flat body posture) by the compound in reserpine pretreated rats at a dose of 4. Format: functional. In outline: as §3
For test [7], the species on record is Rattus norvegicus. Kind of test: Effect on 8-OH-DAPT- induced behavioral syndrome(FBP: flat body posture) by the compound in reserpine pretreated rats at a dose of 8. Format: functional. In outline:
(§4)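 Reserpinized male Wistar rats (reserpine 1 mg/kg sc, 18 h before), groups of 6. Compound given ip in 1% Tween 80 60 min before 8-OH-DPAT 5 mg/kg sc. FBP/FT rated 0–3 at 3, 6, 9, 12 and 15 min after agonist, summed (max 15). Mean ± SEM; Newman–Keuls test; ED50 with range.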

Test [8] is filed under the species Rattus norvegicus. The test is described as follows: Effect on 8-OH-DAPT- induced behavioral syndrome(FBP: flat body posture) by the compound in reserpine pretreated rats at a dose of 4. It counts as functional. Summed up:
as §4

In test [9] the test system is Rattus norvegicus. Kind of test: Effect on 8-OH-DPAT-Induced LLR(lower lip retraction) in rats at a dose of 16 mg/kg. Format: functional. Summed up:
as §1

Test [10] is filed under the species Rattus norvegicus. Kind of test: Induction of behavioral syndrome(FT: forepaw treading) by the compound in reserpine pretreated rats at a dose of 8. It counts as functional. In outline:
as §3

Test [11] deals with Rattus norvegicus. The test is described as follows: Effect on 8-OH-DPAT-Induced LLR(lower lip retraction) in rats at a dose of 8 mg/kg. It counts as functional. Summed up: as §1
The species named for test [12] is Rattus norvegicus. Kind of test: Effect on 8-OH-DAPT- induced behavioral syndrome(FT: forepaw treading) by the compound in reserpine pretreated rats at a dose of 8. It counts as functional. In outline:
as §4

The species named for test [13] is Rattus norvegicus. Kind of test: Effect on 8-OH-DAPT- induced behavioral syndrome(FT: forepaw treading) by the compound in reserpine pretreated rats at a dose of 4. Format: functional. In outline:
as §4

The species named for test [14] is Rattus norvegicus. The test is described as follows: Induction of behavioral syndrome(FBP: flat body posture) by the compound in reserpine pretreated rats at a dose of 2. It counts as functional. In outline: (§5)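 Male Wistar rats (260–300 g), groups of 6, given reserpine 1 mg/kg sc 18 h before test. Compounds given ip as 1% Tween 80 suspension. FBP and FT rated 0–3 in 45-s sessions every 3 min, starting 3 min after dosing. Score summed over 5 periods (max 15 per symptom). Mean ± SEM; Newman–Keuls test.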

For test [15], the species on record is Rattus norvegicus. The test is described as follows: Effective dose of the required to inhibit symptoms produced by 8-OH-DPAT. It counts as functional. Summed up: as §4
In test [16] the test system is Rattus norvegicus. Kind of test: Induction of LLR(lower lip retraction) by the compound in rats at a dose of 16 mg/kg. Format: functional. Summed up: as §2
Test [17] addresses T1, 5-hydroxytryptamine receptor 1A (Rattus norvegicus, UniProt P19327).
T1 sequence (P19327 whole entry): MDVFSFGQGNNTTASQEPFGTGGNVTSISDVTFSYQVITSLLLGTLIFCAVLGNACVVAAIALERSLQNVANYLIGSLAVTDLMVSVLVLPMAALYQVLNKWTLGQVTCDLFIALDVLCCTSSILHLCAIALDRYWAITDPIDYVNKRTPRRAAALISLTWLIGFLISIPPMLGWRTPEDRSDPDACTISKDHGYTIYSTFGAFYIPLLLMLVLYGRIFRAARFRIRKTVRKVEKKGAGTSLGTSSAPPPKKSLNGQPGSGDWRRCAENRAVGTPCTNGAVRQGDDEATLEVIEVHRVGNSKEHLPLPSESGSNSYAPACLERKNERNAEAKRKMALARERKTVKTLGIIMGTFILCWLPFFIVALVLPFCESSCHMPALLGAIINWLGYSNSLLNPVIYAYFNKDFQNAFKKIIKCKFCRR
Kind of test: Ability to displace [3H]8-OH-DPAT from 5-hydroxytryptamine 1A receptor. Summed up:
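Rat hippocampal membranes, [3H]8-OH-DPAT radioligand. Ki from at least three competition experiments, each with 10–14 drug concentrations run in triplicate. Ki calculated with the Cheng–Prusoff equation.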

Test [18] is filed under the species Rattus norvegicus. The test is described as follows: Dose Inducing behavioral syndrome(FT: forepaw treading) by the compound in reserpine pretreated rats. Format: functional. Summed up:
as §5

For test [19], the species on record is Rattus norvegicus. Kind of test: Dose Inducing behavioral syndrome(FBP: flat body posture) by the compound in reserpine pretreated rats. Format: functional. Summed up:
as §5

The species entered for test [20] is Rattus norvegicus. Kind of test: Effect on 8-OH-DAPT- induced behavioral syndrome(FT: forepaw treading) by the compound in reserpine pretreated rats at a dose of 2. Format: functional.
In test [21] the test system is Rattus norvegicus. The test is described as follows: Induction of LLR(lower lip retraction) by the compound in rats at a dose of 4 mg/kg. Format: functional. Summed up:
as §2

Test [22] is filed under the species Rattus norvegicus. Kind of test: Effect on 8-OH-DAPT- induced behavioral syndrome(FBP: flat body posture) by the compound in reserpine pretreated rats at a dose of 2. It counts as functional.
For test [23], the species on record is Rattus norvegicus. Kind of test: Effect on 8-OH-DAPT- induced behavioral syndrome(FBP: flat body posture) by the compound in reserpine pretreated rats at a dose of 8; FBP mean score. Format: functional. In outline: as §4
For test [24], the species on record is Rattus norvegicus. Kind of test: Induction of behavioral syndrome(FT: forepaw treading) by the compound in reserpine pretreated rats at a dose of 32; FT mean score. It counts as functional. In outline:
as §3

The test system of test [25] is Rattus norvegicus. The test is described as follows: Induction of LLR(lower lip retraction) by the compound in rat at a dose of 8 mg/kg; LLR score. Format: functional. Summed up:
as §2

The species entered for test [26] is Rattus norvegicus. The test is described as follows: Dose Inducing behavioral syndrome(FT: forepaw treading) by the compound in reserpine pretreated rats. Format: functional. Summed up:
as §5

The species named for test [27] is Rattus norvegicus. Kind of test: Induction of behavioral syndrome(FT: forepaw treading) by the compound in reserpine pretreated rats at a dose of 16; FT mean score. It counts as functional. Summed up:
as §3

The species entered for test [28] is Rattus norvegicus. The test is described as follows: Induction of behavioral syndrome(FBP: flat body posture) by the compound in reserpine pretreated rats at a dose of 32; FBP mean score. Format: functional. In outline:
as §3

For test [29], the species on record is Rattus norvegicus. Kind of test: Dose Inducing behavioral syndrome(FBP: flat body posture) by the compound in reserpine pretreated rats. Format: functional. Summed up: as §5
Test [30] is filed under the species Rattus norvegicus. Kind of test: Effect on 8-OH-DAPT- induced behavioral syndrome(FBP: flat body posture) by the compound in reserpine pretreated rats at a dose of 32; FBP mean score. It counts as functional. Summed up: as §4
The test system of test [31] is Rattus norvegicus. Kind of test: Effect on 8-OH-DPAT-Induced LLR(lower lip retraction) in rats at a dose of 32 mg/kg. It counts as functional. In outline: as §1
The species named for test [32] is Rattus norvegicus. The test is described as follows: Induction of behavioral syndrome(FBP: flat body posture) by the compound in reserpine pretreated rats at a dose of 16; FBP mean score. Format: functional. Summed up:
as §5

The species entered for test [33] is Rattus norvegicus. The test is described as follows: Induction of behavioral syndrome(FT: forepaw treading) by the compound in reserpine pretreated rats at a dose of 8; FT mean score. Format: functional. In outline: as §3
Test [34] has as its system Rattus norvegicus. Kind of test: Induction of LLR(lower lip retraction) by the compound in rats at a dose of 32 mg/kg. Format: functional. In outline:
as §2

The species named for test [35] is Rattus norvegicus. Kind of test: Effect on 8-OH-DAPT- induced behavioral syndrome(FT: forepaw treading) by the compound in reserpine pretreated rats at a dose of 8; FT mean score. Format: functional. Summed up: as §4
The species named for test [36] is Rattus norvegicus. The test is described as follows: Induction of behavioral syndrome(FBP: flat body posture) by the compound in reserpine pretreated rats at a dose of 8; FBP mean score. Format: functional. In outline: as §3
For test [37], the species on record is Rattus norvegicus. The test is described as follows: Effect on 8-OH-DAPT- induced behavioral syndrome(FBP: flat body posture) by the compound in reserpine pretreated rats at a dose of 16; FBP mean score. It counts as functional. Summed up:
as §4

For test [38], the species on record is Rattus norvegicus. The test is described as follows: Effect on 8-OH-DAPT- induced behavioral syndrome(FT: forepaw treading) by the compound in reserpine pretreated rats at a dose of 16; FT mean score. Format: functional. Summed up:
as §4

The species named for test [39] is Rattus norvegicus. The test is described as follows: Effect on 8-OH-DAPT- induced behavioral syndrome(FT: forepaw treading) by the compound in reserpine pretreated rats at a dose of 32; FT mean score. Format: functional. Summed up: as §4

Regarding `COc1ccccc1N1CCN(C2CCC(N3C(=O)c4ccccc4C3=O)CC2)CC1` (stereo not given), the LLR score in the test with Rattus norvegicus [1] was 2; with Rattus norvegicus [3], 1; with Rattus norvegicus [9] it was 0.6; in the test on Rattus norvegicus [11] it was 1.5; in the test with Rattus norvegicus [16], 1.2; in the test with Rattus norvegicus [21], 1.3. In addition, the FT mean score in the test listed under Rattus norvegicus [2] was 0.1; in the test filed under Rattus norvegicus [5] it was 0.2; in the test filed under Rattus norvegicus [10], 0.2; in the test filed under Rattus norvegicus [12], 1; in the test filed under Rattus norvegicus [13] it was 4.2; in the test filed under Rattus norvegicus [20] it was 6.2. For the same compound, the FBP mean score was 0.2 in the test filed under Rattus norvegicus [4]; 0.2 in the test listed under Rattus norvegicus [6]; 5.6 in the test listed under Rattus norvegicus [7]; 8.8 in the test filed under Rattus norvegicus [8]; 0.1 in the test listed under Rattus norvegicus [14]; 9.8 in the test listed under Rattus norvegicus [22]. Moreover, the ED50 in the test listed under Rattus norvegicus [15] amounted to 7.5 mg/kg; in the test listed under Rattus norvegicus [18], 2.3 mg/kg; in the test filed under Rattus norvegicus [19] it was 6.3. Moreover, the affinity in test [17] corresponds to a Ki of 8 nM.
For the compound `O=C1c2ccccc2C(=O)N1C1CCC(N2CCc3ccccc3C2)CC1` (stereo not given), the FBP mean score in the test listed under Rattus norvegicus [23] was found to be 11; in the test filed under Rattus norvegicus [28], 0.3; in the test listed under Rattus norvegicus [30], 11.8; in the test listed under Rattus norvegicus [32], 0.5; in the test filed under Rattus norvegicus [36], 0.3; in the test filed under Rattus norvegicus [37] it was 10.3. Moreover, the FT mean score is 0.1 in the test listed under Rattus norvegicus [24]; 0.1 in the test listed under Rattus norvegicus [27]; 0.1 in the test listed under Rattus norvegicus [33]; 7.5 in the test filed under Rattus norvegicus [35]; 5.7 in the test listed under Rattus norvegicus [38]; 4.3 in the test filed under Rattus norvegicus [39]. Also, the LLR score came out at 0.1 with Rattus norvegicus [25]; 2.5 with Rattus norvegicus [9]; 2.3 with Rattus norvegicus [11]; 2.3 in the test with Rattus norvegicus [31]; 0.3 in the test on Rattus norvegicus [34]; 0.2 in the test on Rattus norvegicus [16]. Further, the ED50 in the test listed under Rattus norvegicus [26] was 13.5 mg/kg; in the test listed under Rattus norvegicus [29] it was over 32 mg/kg; in the test listed under Rattus norvegicus [15], over 32 mg/kg. Further, the affinity in test [17] corresponds to a Ki of 34 nM.
Regarding `O=C1c2ccccc2C(=O)N1CCCCN1CCc2ccccc2C1`, affinity in [17] was put at a Ki of 355 nM. This counts as sub-micromolar.
